MT stabilizer = microtubule stabilizers in HeLa cells. % tubulin-high responders, % at 10 µM. hit rate 0.83% among 200,000. HeLa tubulin immunostaining HCS, 24 h; share of cells brighter than vehicle mean+2SD;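 active = plate Z-score above 3 for both tubulin-high and condensed-nucleus cell shares, with cell loss under 80%, at 10 µM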;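 also: anti alpha tubulin signal scored within the nucleus-defined area of each cell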
STAT3 act = increases IL-6 driven STAT3 reporter signal; U3A cells, IL-6 STAT3-luciferase reporter, luminescence; 100% = signal with IL-6 EC80 alone; activation (% of control), % at 5.6 µM; hit rate 0.91% among 190,000;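 active = activation above the screen-wide mean of compound activation plus 3 SD, cut at about 130% in these data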;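 also: 0% = background luminescence of wells with medium and substrate only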
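Test system: STAT3-luciferase reporter U3A cells; Detection: reporter luminescence signal; Times: 1 h compound pre-exposure, 6 h IL-6 stimulation, 37 °C; Benchmarks: IL-6-only high control; Also added: IL-6 stimulus at 33 ng/mL final.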
STAT1 inh = inhibitors of IFN-gamma induced STAT1 signaling; NIH 3T3 STAT1-luciferase reporter, luminescence; inhibition, % at 5.5 µM; hit rate 0.35% among 200,000;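 active = inhibition above a set limit, the mean inhibition across all tested compounds plus 3 SD, cut at about 34% in these data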;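 also: 0% = IFN-gamma with DMSO and 100% = IFN-gamma with 300 µM nifuroxazide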
bCat nuc transl = beta-catenin nuclear translocation modulation. hit rate 0.3% among 190,000. nuclear translocation activity, % at 5 µM. AID 1665. HeLa beta-catenin nuclear translocation, immunofluorescence imaging;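 active = nuclear translocation activity above 50% at 5 µM, with a well cell count of 50 or more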;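 also: per-cell ratio of nuclear to cytoplasmic median beta-catenin stain intensity; plate controls were DMSO negative control for no effect and GSK-3 inhibitor IX positive control for full effect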
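Test system: human HeLa cells, endogenous beta-catenin. Times: 24 h compound exposure, 37°C. Measured by: beta-catenin immunofluorescence imaging with DAPI.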
STAT3 blocker = STAT3 signaling inhibition. hit rate 0.89% among 190,000. inhibition, % at 5.5 µM. U3A cells, IL-6 STAT3-luciferase reporter, luminescence; host cell line lacks STAT1;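 active = inhibition above the mean inhibition across all screened compounds plus 3 SD, cut at about 44% in these data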;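 also: 0% = DMSO only wells and 100% = 100 µM nifuroxazide control wells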
* marks the source's active call; other numbers are inactive results; . = not tested or not shown. In the library only some 2.4% were active in any assay of this set; here they are far more common.

SMILES | MT stabilizer | STAT3 act | STAT1 inh | bCat nuc transl | STAT3 blocker
CC[n+]1c(/C=C/c2c[nH]c3ccccc23)ccc2cc(C)ccc21 | 79.8* | 51.5 | 57.9* | 37.0 | 58.8*
Cn1cc(/C=N/n2cnc3scc(-c4ccc(Cl)cc4)c3c2=O)c2ccccc21 | 12.9 | 134.8* | 0.1 | 187.4* | -40.0
COc1ccc(NS(=O)(=O)c2cc(OC)ccc2NC(=O)c2cc(C)oc2C)cc1 | 38.4* | 99.8 | -3.2 | 3.3 | 6.3
O=C(NNC(=O)c1cccc(-n2cnnn2)c1)c1ccccc1 | 2.9 | 101.3 | -10.6 | 0.0 | 4.9
O=C(O)/C=C/C(=O)NC1CC1 | 3.7 | 99.6 | -0.9 | -2.1 | 2.1
O=S(=O)(c1ccc2nc(-c3ccccc3)[nH]c2c1)N1CCN(c2ccc(Cl)cc2)CC1 | 16.0* | 107.9 | -9.8 | -2.9 | -5.2
O=C(CSc1nccn1-c1ncc(C(F)(F)F)cc1Cl)c1ccc(Cl)cc1 | 1.8 | 197.3* | -36.2 | 1.5 | -101.1
Cn1cccc1/C=C1\SC(=Nc2ccccc2)NC1=O | . | . | . | 85.6* | .
O=C1CN(CC(=O)Nc2cccc(Cl)c2Cl)c2ccccc2N1 | 2.1 | 149.3* | 6.1 | -0.3 | -57.6
COc1ccc(NCC(=O)Nc2ccc(Br)cc2F)c(OC)c1 | . | . | . | 0.1 | .
N/C(=N\NC(=O)c1cccc(F)c1)c1cc2ccccc2oc1=O | . | . | . | -1.0 | .
CN1CCN(c2ccc([N+](=O)[O-])cc2C(=O)c2ccc(Br)cc2)CC1 | 19.5* | 95.8 | -6.1 | 63.6* | 16.0
O=C(c1ccc(-c2nc3ccccc3s2)s1)N1CCOCC1 | 4.3 | 18.5 | 76.9* | -0.8 | 98.5*
COc1cc(/C=C(/C(=O)c2cccs2)c2nc3ccccc3[nH]2)ccc1O | 13.4 | 135.7* | 4.6 | 3.6 | -40.6
CC(=O)c1ccc(Nc2cc(C)nc3c(C)cccc23)cc1 | 18.4* | 112.7 | -26.5 | 67.3* | -10.0
CCCCC1=NN(C(=O)c2cccnc2)C(O)(C(F)(F)F)C1 (stereo unspecified) | . | . | . | -6.4 | .
O=C(N/N=C\c1ccc(-c2ccccc2[N+](=O)[O-])o1)C1COc2ccccc2O1 (stereo unspecified) | 6.8 | 133.3* | 5.0 | 2.3 | -46.2
CC(=O)Nc1ccc(NC(=O)C2CCCN2C(=O)Nc2ccc(F)c([N+](=O)[O-])c2)cc1 (stereo unspecified) | 4.4 | 103.0 | 5.8 | 0.7 | 0.4
CCOC(=O)/C(N=Nc1sc(C(=O)OC)c(C)c1C(=O)OCC)=C(\O)CCl | 1.7 | 94.0 | -1.2 | -1.1 | 11.8
Cc1nn(-c2ccccc2)c(C)c1NC(=O)c1cccs1 | 40.7* | 105.3 | 7.6 | . | -8.1
CC(C)c1nnc(NC(=O)C2CCN(S(=O)(=O)c3ccc(-n4cnnn4)cc3)CC2)s1 | 2.5 | 101.0 | -1.5 | -4.9 | 0.8
CC(=O)c1ccc2c3c(cccc13)C(=O)N(CCc1ccccc1)C2=O | 3.9 | 182.7* | -36.2 | 0.7 | -101.3
Cc1ccc(NC(=S)N/N=C/c2cccn2Cc2ccccc2F)cc1 | . | . | . | -0.7 | .
CCC1=Nc2cc(C(=O)NCc3ccco3)ccc2Sc2ccccc21 | 23.7* | 104.0 | -6.7 | 54.9* | -7.3
Clc1nc2c(-c3ccccc3)nnn2c2ccccc12 | . | . | . | 1.0 | .
SMILES | MT stabilizer | STAT3 act | STAT1 inh | bCat nuc transl | STAT3 blocker
CC(C)CC1c2[nH]c3ccccc3c2CCN1CCCn1cccn1 (stereo unspecified) | 3.7 | 133.4* | 8.3 | 0.4 | -30.9
CN(C)c1nc(N)nc(-c2nc3ccccc3s2)n1 | 4.5 | 179.6* | -37.8 | -1.8 | -95.4
Cc1onc(-c2c(F)cccc2Cl)c1C(=O)Nc1nc2c(s1)CCCC2 | 4.9 | 99.3 | 5.4 | -1.5 | 4.5
CCOC(=O)c1ccccc1NS(=O)(=O)c1ccc(C)cc1 | 26.2* | 103.7 | 1.1 | . | -7.7
C1=C(c2cccc3ccccc23)N2CCN=C2S1 | 1.3 | 150.4* | 10.3 | -4.4 | -54.2
O=C(N/N=C/c1cccc([N+](=O)[O-])c1)c1ccc(COc2ccccc2-c2ccccc2)cc1 | 1.7 | 103.9 | 6.6 | -2.9 | -6.4
C/C(CC(=O)Nc1cccnc1)=N\NC(=O)C(C)Oc1ccc(Cl)cc1Cl (stereo unspecified) | . | . | . | 0.6 | .
COCCCNC(=O)c1cc2c(=O)n(C)c3ccccc3c2n1C | 13.3* | 91.0 | -7.2 | . | 19.0
CC(=O)OCC(OC(C)=O)C(OC(C)=O)C(OC(C)=O)C(=O)Nc1cccc(C)c1 (stereo unspecified) | . | . | . | 1.1 | .
Cc1ccc(-c2nc(-c3ccccc3)no2)c(Cl)c1 | 8.5 | 20.0 | 68.8* | -1.1 | 100.9*
CCC(C)[C@@H](N)C(=O)N/N=C/c1ccc2ncccc2c1 (stereo partly specified) | 5.4 | 106.0 | -1.8 | 0.2 | -3.7
CC(C)(C)/C(O)=C/c1nc2ccccc2[nH]c1=O | 3.0 | 100.5 | 3.1 | 0.5 | 2.4
Cc1cc(C)n(-c2nc3ccccc3c(=O)n2OCC(=O)OCc2ccccc2)n1 | 1.6 | 98.7 | -4.9 | -1.7 | 10.3
O=C(CSc1nc2ccccc2o1)Nc1nc2ccc(Br)cc2s1 | 1.5 | 92.9 | -3.8 | 3.7 | 13.9
O=C1CN(c2nc3nonc3nc2N2CCCCC2)CCN1 | 1.4 | 97.7 | -7.3 | 0.0 | 6.1
Cc1ccc(N2CCN(c3ccc(NCc4nc5ccccc5n4C)cc3)CC2)cc1 | 1.8 | 113.7 | 1.2 | 2.1 | -11.7
CCOC(=O)c1oc2ccc(S(=O)(=O)n3nc(-c4ccc(OC)cc4)cc3N)cc2c1C | 13.2* | 87.0 | -5.0 | 0.6 | 15.2
c1ccc(-c2csc(Nc3cccnc3)n2)cc1 | 3.8 | 148.7* | -41.4 | 0.0 | -54.5
O=C(NCCCN1CCOCC1)c1ccc(Cl)s1 | 2.1 | 99.6 | -3.2 | . | 6.1
COc1ccc(C(=O)c2nccc3ccccc23)cc1 | 7.4 | 96.2 | -24.3 | -2.4 | 6.6
O=C(/C=C/Nc1ccc(F)cc1F)c1ccco1 | 2.0 | 30.1 | 77.1* | -4.9 | 83.7*
O=c1c2ccccc2cnn1-c1nc2ccccc2[nH]1 | 2.0 | 9.0 | 93.8* | -1.7 | 107.3*
Cc1cc2cc(CN(CC3CCCO3)C(=S)Nc3ccccc3)c(=O)[nH]c2cc1C (stereo unspecified) | 13.6* | 101.5 | -1.7 | 23.4 | -4.2
O=C(/C=C1\NCC2c3ccccc3CCN2C1=O)c1ccccc1 (stereo unspecified) | 1.0 | 133.7* | 1.0 | -1.2 | -31.2
Cc1c(/C(O)=C2\C(=O)C(=O)N(CCN(C)C)C2c2ccccc2)cnn1-c1ccccc1 (stereo unspecified) | . | . | . | 1.0 | .
CC(C)c1ccc(OCC(=O)NC2=NCCS2)cc1 | 3.9 | 89.1 | -30.4 | -1.3 | 18.5
Clc1ccc2nc(N3CCCCC3)[nH]c2c1 | 3.4 | 104.5 | -39.0 | -0.4 | -4.4
Cc1cc(NC(=S)NC(=O)c2ccccc2)ccc1-c1cc2ccccc2oc1=O | 15.5* | 98.4 | 0.5 | 0.1 | -0.3
O=c1oc2ccccc2c(Nc2cccc3cccnc23)c1[N+](=O)[O-] | 5.8 | 113.7 | 0.9 | 1.2 | -3.7
